Laboratory results: ChEMBL document CHEMBL1128420, “Novel steroidal inhibitors of human cytochrome P45017 alpha (17 alpha-hydroxylase-C17,20-lyase): potential agents for the treatment of prostatic cancer” (J Med Chem, 1995)

How the values were obtained:
Aromatase = target: T1, Aromatase (Homo sapiens, UniProt P11511); test: Inhibition of Cytochrome P450 19A1
T1 sequence (P11511 whole entry): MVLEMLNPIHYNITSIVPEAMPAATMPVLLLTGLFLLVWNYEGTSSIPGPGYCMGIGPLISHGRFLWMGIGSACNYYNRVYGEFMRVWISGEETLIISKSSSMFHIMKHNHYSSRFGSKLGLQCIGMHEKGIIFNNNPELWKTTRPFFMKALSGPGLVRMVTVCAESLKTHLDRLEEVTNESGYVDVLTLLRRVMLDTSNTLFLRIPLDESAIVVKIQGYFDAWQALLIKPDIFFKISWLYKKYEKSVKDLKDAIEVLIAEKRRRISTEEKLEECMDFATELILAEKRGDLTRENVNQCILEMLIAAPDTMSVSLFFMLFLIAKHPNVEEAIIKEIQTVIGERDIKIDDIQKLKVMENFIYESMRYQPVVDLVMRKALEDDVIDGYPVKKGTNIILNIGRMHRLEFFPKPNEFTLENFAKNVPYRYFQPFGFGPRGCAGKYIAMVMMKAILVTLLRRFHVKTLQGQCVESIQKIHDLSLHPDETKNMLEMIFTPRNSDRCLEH
Method in brief: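 Aromatase from the microsomal fraction of human placenta.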

[1] = target: T2, Steroid 17-alpha-hydroxylase/17,20 lyase (Homo sapiens, UniProt P05093); test: Ability to inhibit the C17,20-lyase enzyme by 50% using 17-alpha-hydroxyprogesterone as substrate.
T2 sequence (P05093 whole entry): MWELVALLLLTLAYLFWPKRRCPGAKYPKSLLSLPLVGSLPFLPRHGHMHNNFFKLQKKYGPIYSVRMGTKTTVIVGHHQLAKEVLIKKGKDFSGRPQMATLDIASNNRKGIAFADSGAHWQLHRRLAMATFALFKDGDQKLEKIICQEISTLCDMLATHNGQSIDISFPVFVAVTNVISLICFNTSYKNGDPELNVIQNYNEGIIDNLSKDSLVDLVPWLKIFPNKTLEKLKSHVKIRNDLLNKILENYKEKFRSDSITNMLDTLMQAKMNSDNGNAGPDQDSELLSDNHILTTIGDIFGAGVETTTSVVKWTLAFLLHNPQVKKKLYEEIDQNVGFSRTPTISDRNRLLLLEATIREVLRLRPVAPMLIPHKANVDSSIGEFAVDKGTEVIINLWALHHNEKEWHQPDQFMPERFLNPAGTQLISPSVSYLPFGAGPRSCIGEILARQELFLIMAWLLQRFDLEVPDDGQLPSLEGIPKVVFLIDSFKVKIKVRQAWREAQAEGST

[2] = target: T2, Steroid 17-alpha-hydroxylase/17,20 lyase; test: Ability to inhibit the Steroid 17-alpha-hydroxylase/17,20 lyase enzyme by 50%.
[3] = Inhibition of Steroid 5-alpha-reductase; set-up: species or system Homo sapiens
Method in brief: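 Testosterone 5α-reductase from human benign prostatic tissue.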

Row | SMILES | IC50 (Aromatase) [nM] | IC50 [1] [nM] | IC50 [2] [nM] | IC50 [3] [nM]
1 | C[C@]12CC[C@H](O)CC1=CC[C@@H]1[C@@H]2CC[C@]2(C)C(c3ccncc3)=CC[C@@H]12 | > 20000 | 1000 | 4000 | 
2 | C[C@]12CC[C@H](O)CC1=CC[C@@H]1[C@@H]2CC[C@]2(C)C(c3ccccn3)=CC[C@@H]12 | > 20000 | 76 | 270 | 
3 | C[C@]12CCC(=O)C=C1CCC1C2C(=O)C[C@]2(C)C(c3cccnc3)=CCC12 (some centres not stated) |  | 2.9 | 13 | 
4 | C[C@]12CCC(=O)C=C1CCC1C2CC[C@]2(C)C(c3cccnc3)=CCC12 (some centres not stated) | 1800 |  |  | 10000
5 | C[C@]12CCC(Oc3c(F)c(F)c(C(F)(F)F)c(F)c3F)=CC1=CCC1C2CC[C@]2(C)C(c3cccnc3)=CCC12 (some centres not stated) |  | > 10000 | > 10000 | 
6 | C[C@]12CCC(O)CC1=CCC1C2CC[C@]2(C)C(Cc3ccccn3)=CCC12 (some centres not stated) |  | > 10000 | > 10000 | 
7 | C[C@]12CC[C@H](O)CC1=CCC1C2CC[C@@]2(C)C1CC[C@@H]2c1cccnc1 (some centres not stated) |  | 23 | 47 | 
8 | C[C@]12CCC3C(CC[C@H]4CC(=O)CC[C@]34C)C1CC=C2c1cccnc1 (some centres not stated) |  | 3 | 4.7 | 
9 | C[C@]12CCC3C(CC=C4C[C@@H](O)CC[C@@]43C)C1CCC2c1ccncc1 (single isomer, unassigned) |  | 53 | 160 | 
10 | C[C@]12CC[C@H](O)CC1=CC[C@@H]1[C@@H]2CC[C@]2(C)C(c3cccnc3)=CC[C@@H]12 [ABIRATERONE] | > 20000 |  |  | > 50000
